Source: ChEMBL document CHEMBL1136005 (J Med Chem, 2002)

Legend:
[1] = pharmacokinetic parameter was evaluated after oral administration of 30 mg/kg to rat; format: ADME, organism-based; set-up: dose 30 mg/kg, route oral; conditions: in vivo
In short: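 Sprague-Dawley rats, n=3, dosed orally at 30 mg/kg. Plasma drug concentrations were followed to derive Tmax (h), Cmax (µg/mL), T1/2 (h) and AUC0-∞ (µg h/mL).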

[2] = biological target: Macrophage colony-stimulating factor 1 receptor (Homo sapiens, UniProt P07333); assay: Inhibition of Colony stimulating factor 1 receptor (CSF-1R) autophosphorylation
Chain of Macrophage colony-stimulating factor 1 receptor (P07333 whole entry): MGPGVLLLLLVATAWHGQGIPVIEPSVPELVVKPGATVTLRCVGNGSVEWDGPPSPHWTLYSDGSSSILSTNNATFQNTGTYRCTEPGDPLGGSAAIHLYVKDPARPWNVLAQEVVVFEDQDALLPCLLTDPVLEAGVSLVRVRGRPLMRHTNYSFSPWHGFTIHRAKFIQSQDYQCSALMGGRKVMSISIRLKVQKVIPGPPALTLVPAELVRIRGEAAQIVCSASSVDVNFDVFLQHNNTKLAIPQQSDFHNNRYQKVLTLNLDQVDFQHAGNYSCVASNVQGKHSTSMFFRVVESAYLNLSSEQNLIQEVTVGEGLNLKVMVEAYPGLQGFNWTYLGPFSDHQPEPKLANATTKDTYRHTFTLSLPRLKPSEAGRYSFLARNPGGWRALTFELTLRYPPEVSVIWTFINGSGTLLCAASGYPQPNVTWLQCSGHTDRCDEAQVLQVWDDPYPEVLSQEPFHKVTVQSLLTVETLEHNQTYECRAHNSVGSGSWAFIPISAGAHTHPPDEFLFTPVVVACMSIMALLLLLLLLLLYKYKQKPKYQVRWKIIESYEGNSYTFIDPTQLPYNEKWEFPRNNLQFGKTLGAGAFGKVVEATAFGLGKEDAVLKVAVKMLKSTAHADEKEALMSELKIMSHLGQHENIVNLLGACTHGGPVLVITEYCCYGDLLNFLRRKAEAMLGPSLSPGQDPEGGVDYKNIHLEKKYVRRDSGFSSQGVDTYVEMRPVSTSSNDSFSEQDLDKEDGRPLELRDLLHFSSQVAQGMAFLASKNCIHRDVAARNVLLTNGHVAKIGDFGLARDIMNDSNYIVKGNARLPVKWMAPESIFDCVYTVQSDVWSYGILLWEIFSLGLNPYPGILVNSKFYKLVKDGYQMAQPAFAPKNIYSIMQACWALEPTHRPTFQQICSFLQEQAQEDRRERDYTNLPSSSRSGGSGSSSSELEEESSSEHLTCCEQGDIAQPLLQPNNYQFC

[3] = Plasma concentration was determined after 1 hr at a dose 30 mg/kg administered orally to rat-10; format: ADME, organism-based; set-up: dose 30 mg/kg, route oral; conditions: po
In short: (§1)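 Sprague-Dawley rats, n=2 per compound, dosed orally at 30 mg/kg. Plasma drug concentration measured 1 and 8 h after dosing.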

[4] = biological target: Proto-oncogene tyrosine-protein kinase Src (Homo sapiens, UniProt P12931); assay: Inhibition of Src protein tyrosine kinase
Chain of Proto-oncogene tyrosine-protein kinase Src (P12931 2-536 limits assumed): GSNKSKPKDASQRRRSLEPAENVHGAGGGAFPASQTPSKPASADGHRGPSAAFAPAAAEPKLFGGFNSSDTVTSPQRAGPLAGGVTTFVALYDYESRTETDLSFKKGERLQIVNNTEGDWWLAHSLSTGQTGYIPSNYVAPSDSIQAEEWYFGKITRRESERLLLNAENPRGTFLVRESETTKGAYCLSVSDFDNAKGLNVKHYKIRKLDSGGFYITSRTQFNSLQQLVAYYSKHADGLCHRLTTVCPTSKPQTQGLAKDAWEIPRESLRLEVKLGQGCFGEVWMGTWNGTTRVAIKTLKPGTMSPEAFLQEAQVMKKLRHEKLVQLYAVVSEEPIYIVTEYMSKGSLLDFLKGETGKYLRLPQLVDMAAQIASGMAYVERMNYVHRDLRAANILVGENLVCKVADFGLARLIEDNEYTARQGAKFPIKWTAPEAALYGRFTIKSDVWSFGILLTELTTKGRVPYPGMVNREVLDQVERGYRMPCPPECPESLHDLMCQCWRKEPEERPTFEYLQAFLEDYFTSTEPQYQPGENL
In short: (§2)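 Substrate phosphorylation measured in an in vitro assay with purified enzyme; IC50 values in µmol/L.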

[5] = biological target: Mitogen-activated protein kinase; ERK1/ERK2 (Homo sapiens, UniProt P27361+P28482); assay: Inhibition of Extracellular signal-regulated kinase (Erk); format: protein assay; in short: as §2
[6] = Plasma concentration was determined after 8 hr at a dose 30 mg/kg administered orally to rat-9; format: ADME, organism-based; set-up: dose 30 mg/kg, route oral; conditions: po; in short: as §1
Protein kinase C (PKC) = assay: Inhibition of Protein kinase C; format: protein assay; in short: as §2
[7] = biological target: T1, Receptor-type tyrosine-protein kinase FLT3 (Homo sapiens, UniProt P36888); assay: Inhibition of Flt3 autophosphorylation
T1 sequence (P36888 whole entry): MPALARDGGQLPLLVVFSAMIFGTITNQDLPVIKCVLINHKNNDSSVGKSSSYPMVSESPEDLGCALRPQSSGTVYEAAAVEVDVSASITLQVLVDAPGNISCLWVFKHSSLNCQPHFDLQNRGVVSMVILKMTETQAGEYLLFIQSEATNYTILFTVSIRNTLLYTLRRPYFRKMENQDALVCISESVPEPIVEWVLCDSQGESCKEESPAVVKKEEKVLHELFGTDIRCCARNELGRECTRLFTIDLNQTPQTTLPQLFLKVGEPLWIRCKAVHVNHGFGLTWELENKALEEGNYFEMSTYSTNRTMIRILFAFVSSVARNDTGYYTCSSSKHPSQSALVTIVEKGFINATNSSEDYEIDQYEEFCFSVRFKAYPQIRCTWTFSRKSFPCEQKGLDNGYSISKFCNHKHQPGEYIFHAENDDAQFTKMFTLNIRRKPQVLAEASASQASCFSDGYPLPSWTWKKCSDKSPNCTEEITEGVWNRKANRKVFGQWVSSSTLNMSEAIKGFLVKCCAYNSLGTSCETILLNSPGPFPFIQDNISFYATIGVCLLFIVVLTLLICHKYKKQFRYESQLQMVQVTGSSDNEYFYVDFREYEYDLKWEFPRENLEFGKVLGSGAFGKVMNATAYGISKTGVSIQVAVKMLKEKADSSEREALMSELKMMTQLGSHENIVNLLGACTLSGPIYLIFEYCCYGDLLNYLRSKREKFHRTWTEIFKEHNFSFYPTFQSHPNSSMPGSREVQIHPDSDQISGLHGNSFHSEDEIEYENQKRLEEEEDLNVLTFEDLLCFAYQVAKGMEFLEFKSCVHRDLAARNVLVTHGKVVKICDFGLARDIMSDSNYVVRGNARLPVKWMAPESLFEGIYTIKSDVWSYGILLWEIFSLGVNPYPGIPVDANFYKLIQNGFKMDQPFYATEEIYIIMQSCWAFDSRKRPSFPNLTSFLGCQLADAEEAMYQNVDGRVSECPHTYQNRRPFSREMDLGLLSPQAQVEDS

[8] = Plasma concentration was determined after 1 hr at a dose 30 mg/kg administered orally to rat-9; format: ADME, organism-based; set-up: dose 30 mg/kg, route oral; conditions: po; in short: as §1
[9] = biological target: T2, Dual specificity mitogen-activated protein kinase kinase 6 (Homo sapiens, UniProt P52564); assay: Inhibition of Mitogen activated protein kinase kinase 6; in short: as §2
T2 sequence (P52564 whole entry): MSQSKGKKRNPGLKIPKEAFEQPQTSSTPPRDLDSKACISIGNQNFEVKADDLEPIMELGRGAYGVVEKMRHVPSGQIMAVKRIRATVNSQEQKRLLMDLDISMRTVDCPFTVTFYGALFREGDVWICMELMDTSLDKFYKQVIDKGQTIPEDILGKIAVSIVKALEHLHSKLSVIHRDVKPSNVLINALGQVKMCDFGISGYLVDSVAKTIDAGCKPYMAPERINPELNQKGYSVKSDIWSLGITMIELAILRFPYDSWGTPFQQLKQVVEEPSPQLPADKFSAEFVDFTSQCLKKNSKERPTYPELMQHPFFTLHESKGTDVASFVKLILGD

[10] = Plasma concentration was determined after 8 hr at a dose 30 mg/kg administered orally to rat-10; format: ADME, organism-based; set-up: dose 30 mg/kg, route oral; conditions: po; in short: as §1
[11] = biological target: Fibroblast growth factor receptor (Homo sapiens, UniProt P22607+P11362+P22455+P21802); assay: Inhibition of Fibroblast growth factor receptor autophosphorylation; format: protein assay
[12] = biological target: cAMP-dependent protein kinase (PKA) (Homo sapiens, UniProt P22694+P17612+P22612); assay: Inhibition of Protein kinase A (PKA); format: protein assay; in short: as §2
[13] = biological target: Vascular endothelial growth factor receptor 2 (Homo sapiens, UniProt P35968); assay: Inhibition of Vascular endothelial growth factor receptor 2 (VEGFR-2) autophosphorylation
Chain of Vascular endothelial growth factor receptor 2 (P35968 whole entry): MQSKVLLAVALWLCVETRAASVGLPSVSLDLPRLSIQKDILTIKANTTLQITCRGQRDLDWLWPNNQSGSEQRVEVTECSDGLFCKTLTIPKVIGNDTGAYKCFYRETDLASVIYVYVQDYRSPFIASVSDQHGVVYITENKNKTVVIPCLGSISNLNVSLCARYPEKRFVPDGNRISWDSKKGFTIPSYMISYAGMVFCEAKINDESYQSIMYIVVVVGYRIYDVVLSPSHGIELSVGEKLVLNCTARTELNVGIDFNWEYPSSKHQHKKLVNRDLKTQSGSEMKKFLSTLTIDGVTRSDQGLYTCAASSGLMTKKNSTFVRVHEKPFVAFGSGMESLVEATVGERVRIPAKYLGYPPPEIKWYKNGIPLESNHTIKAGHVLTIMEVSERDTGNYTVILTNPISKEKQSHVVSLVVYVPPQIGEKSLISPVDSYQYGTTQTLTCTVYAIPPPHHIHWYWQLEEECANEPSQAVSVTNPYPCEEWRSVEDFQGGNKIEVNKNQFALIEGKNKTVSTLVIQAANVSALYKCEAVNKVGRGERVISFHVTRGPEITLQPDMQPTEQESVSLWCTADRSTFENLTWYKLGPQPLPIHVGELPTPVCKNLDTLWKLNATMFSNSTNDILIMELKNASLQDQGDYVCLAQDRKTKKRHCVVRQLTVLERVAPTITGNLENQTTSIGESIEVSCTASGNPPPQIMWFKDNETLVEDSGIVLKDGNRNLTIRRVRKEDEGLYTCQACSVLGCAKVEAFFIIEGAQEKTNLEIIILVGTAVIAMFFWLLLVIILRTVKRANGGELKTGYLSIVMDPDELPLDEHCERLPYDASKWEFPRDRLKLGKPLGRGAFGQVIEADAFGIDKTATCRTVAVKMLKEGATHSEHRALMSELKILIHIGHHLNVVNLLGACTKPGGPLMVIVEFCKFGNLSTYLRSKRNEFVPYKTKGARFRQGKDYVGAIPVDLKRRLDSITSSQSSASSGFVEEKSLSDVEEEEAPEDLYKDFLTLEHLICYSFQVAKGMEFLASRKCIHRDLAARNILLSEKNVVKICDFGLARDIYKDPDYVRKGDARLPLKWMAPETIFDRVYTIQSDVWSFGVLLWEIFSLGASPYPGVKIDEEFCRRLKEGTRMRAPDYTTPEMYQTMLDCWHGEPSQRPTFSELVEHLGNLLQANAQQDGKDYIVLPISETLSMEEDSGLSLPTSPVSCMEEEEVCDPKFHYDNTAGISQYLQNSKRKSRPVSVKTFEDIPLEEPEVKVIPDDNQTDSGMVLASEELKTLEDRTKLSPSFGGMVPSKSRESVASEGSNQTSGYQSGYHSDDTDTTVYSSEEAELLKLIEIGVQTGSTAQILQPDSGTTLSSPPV

[14] = biological target: Tyrosine-protein kinase ABL (Homo sapiens, UniProt P00519+P42684); assay: Inhibition of Abl tyrosine kinase; format: protein assay; in short: as §2
[15] = biological target: Dual specificity mitogen-activated protein kinase kinase 1 (Homo sapiens, UniProt Q02750); assay: Inhibition of Mitogen activated protein kinase kinase 1; in short: as §2
Chain of Dual specificity mitogen-activated protein kinase kinase 1 (Q02750 whole entry): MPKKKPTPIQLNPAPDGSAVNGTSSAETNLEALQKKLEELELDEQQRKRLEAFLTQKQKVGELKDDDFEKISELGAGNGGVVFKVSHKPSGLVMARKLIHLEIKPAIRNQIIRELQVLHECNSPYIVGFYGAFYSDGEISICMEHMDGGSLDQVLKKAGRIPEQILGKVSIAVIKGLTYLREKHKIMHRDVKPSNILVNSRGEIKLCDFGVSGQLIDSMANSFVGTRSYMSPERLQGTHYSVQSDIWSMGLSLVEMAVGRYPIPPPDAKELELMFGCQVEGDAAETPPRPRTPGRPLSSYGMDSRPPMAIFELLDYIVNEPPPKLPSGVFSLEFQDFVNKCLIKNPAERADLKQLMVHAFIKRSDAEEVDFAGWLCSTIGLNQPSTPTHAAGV

[16] = biological target: Mitogen-activated protein kinase 8 (Homo sapiens, UniProt P45983); assay: Inhibition of c-Jun N-terminal kinase (Jnk); in short: as §2
Chain of Mitogen-activated protein kinase 8 (P45983 whole entry): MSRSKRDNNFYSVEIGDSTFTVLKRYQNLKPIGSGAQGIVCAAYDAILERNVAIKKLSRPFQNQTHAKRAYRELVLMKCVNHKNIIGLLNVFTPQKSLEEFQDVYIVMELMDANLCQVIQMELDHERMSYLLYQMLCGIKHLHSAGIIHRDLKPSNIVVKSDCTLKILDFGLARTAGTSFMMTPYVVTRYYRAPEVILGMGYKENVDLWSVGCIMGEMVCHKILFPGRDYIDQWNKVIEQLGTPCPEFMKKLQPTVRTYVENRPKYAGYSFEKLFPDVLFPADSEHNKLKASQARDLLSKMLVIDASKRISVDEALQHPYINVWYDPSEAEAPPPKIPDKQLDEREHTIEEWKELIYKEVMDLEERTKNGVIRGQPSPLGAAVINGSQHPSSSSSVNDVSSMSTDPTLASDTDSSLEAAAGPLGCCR

MAP kinase p38 = MAP kinase p38 (Homo sapiens, UniProt O15264+Q15759+Q16539+P53778); assay: Inhibition of Mitogen-activated protein kinase p38; format: protein assay; in short: as §2
[17] = Plasma concentration was determined after 1 hr at a dose 30 mg/kg administered orally to rat-15; format: ADME, organism-based; set-up: dose 30 mg/kg, route oral; conditions: po; in short: as §1
[18] = Plasma concentration was determined after 8 hr at a dose 30 mg/kg administered orally to rat-15; format: ADME, organism-based; set-up: dose 30 mg/kg, route oral; conditions: po; in short: as §1
[19] = Lipophilicity was reported; format: physicochemical; conditions: octanol/water
[20] = Plasma concentration was determined after 8 hr at a dose 30 mg/kg administered orally to rat-16; format: ADME, organism-based; set-up: dose 30 mg/kg, route oral; conditions: po; in short: as §1
[21] = Plasma concentration was determined after 1 hr at a dose 30 mg/kg administered orally to rat-16; format: ADME, organism-based; set-up: dose 30 mg/kg, route oral; conditions: po; in short: as §1
[22] = biological target: Platelet-derived growth factor receptor (Homo sapiens, UniProt P09619+P16234); assay: Concentration required for 50% inhibition against autophosphorylation of Platelet-derived growth factor receptor beta in intact cells using a two site ELISA; format: cell-based
[23] = biological target: Platelet-derived growth factor receptor alpha (Homo sapiens, UniProt P16234); assay: Inhibition of PDGF receptor alpha autophosphorylation
Chain of Platelet-derived growth factor receptor alpha (P16234 whole entry): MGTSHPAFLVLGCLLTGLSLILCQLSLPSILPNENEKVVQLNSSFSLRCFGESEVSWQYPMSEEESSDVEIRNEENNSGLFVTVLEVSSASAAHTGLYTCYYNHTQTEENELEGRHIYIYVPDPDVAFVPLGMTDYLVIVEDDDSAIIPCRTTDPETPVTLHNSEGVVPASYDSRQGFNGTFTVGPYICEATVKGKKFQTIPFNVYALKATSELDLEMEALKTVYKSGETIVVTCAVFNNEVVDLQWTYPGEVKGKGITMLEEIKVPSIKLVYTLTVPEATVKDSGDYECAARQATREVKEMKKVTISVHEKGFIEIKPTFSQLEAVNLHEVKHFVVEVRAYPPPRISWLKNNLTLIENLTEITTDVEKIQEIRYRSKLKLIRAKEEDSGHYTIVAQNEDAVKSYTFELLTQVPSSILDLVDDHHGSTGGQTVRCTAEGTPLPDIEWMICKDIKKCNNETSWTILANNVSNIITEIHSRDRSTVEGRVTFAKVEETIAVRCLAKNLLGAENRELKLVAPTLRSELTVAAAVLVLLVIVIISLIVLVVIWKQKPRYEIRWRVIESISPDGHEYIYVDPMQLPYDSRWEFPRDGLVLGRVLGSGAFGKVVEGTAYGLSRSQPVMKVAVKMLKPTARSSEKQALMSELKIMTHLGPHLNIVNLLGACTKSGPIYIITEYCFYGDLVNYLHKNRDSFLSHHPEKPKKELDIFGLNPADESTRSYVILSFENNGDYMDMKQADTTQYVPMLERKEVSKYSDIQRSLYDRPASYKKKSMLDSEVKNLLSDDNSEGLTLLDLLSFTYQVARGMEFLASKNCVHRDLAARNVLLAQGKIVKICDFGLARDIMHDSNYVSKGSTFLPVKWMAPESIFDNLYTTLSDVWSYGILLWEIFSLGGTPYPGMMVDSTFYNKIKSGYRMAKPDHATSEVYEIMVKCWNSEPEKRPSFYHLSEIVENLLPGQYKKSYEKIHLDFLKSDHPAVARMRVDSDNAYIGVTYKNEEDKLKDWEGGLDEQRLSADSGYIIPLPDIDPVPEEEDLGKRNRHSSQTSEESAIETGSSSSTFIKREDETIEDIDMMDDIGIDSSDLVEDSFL

[24] = Plasma concentration was determined after 8 hr at a dose 30 mg/kg administered orally to rat-3; format: ADME, organism-based; set-up: dose 30 mg/kg, route oral; conditions: po; in short: as §1
[25] = Plasma concentration was determined after 1 hr at a dose 30 mg/kg administered orally to rat-3; format: ADME, organism-based; set-up: dose 30 mg/kg, route oral; conditions: po; in short: as §1
[26] = biological target: Mast/stem cell growth factor receptor Kit (Homo sapiens, UniProt P10721); assay: Inhibition of Mast/stem cell growth factor receptor (c-kit) autophosphorylation
[27] = Plasma concentration was determined after 1 hr at a dose 30 mg/kg administered orally to rat-4; format: ADME, organism-based; set-up: dose 30 mg/kg, route oral; conditions: po; in short: as §1
[28] = biological target: T3, Dual specificity mitogen-activated protein kinase kinase 3 (Homo sapiens, UniProt P46734); assay: Inhibition of Mitogen activated protein kinase kinase 3; in short: as §2
T3 sequence (P46734 whole entry): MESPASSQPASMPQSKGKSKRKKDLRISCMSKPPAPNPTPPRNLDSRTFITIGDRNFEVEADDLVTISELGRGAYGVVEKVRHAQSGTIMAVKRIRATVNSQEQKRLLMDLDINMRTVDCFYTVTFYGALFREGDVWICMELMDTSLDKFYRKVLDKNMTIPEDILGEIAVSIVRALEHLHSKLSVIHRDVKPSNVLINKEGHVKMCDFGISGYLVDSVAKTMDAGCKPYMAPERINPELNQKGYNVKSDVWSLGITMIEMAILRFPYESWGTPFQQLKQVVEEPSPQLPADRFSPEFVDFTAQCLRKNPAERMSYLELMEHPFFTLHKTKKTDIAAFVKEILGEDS

[29] = Plasma concentration was determined after 8 hr at a dose 30 mg/kg administered orally to rat-4; format: ADME, organism-based; set-up: dose 30 mg/kg, route oral; conditions: po; in short: as §1

Compound | AUC [1] [ng·h/mL] | Cmax [1] [ng/mL] | Tmax [1] [h] | half-life [1] [h] | IC50 [2] [µM] | IC50 [4] [µM] | IC50 [5] [uM l-1] | IC50 (Protein kinase C (PKC)) [uM l-1] | IC50 [7] [µM] | IC50 [9] [µM] | IC50 [11] [uM l-1] | IC50 [12] [uM l-1] | IC50 [15] [µM] | IC50 [16] [µM] | IC50 (MAP kinase p38) [uM l-1] | also measured
COc1cc2ncnc(N3CCN(/C(S)=N\Cc4ccc5c(c4)OCO5)CC3)c2cc1OC | 89900 | 14500 | 3.33 | 3.92 | > 30 | > 30 | > 30 | > 30 | 14.9 | > 30 | 160 | > 30 | > 30 | > 30 | > 30 | concentration at 1 h [3]: 5900 ng/mL; concentration at 8 h [6]: 2400 ng/mL; concentration at 1 h [8]: 5100 ng/mL; concentration at 8 h [10]: 3600 ng/mL; IC50 [13]: 17.3 µM; IC50 [14]: > 30 uM l-1
COc1cc2ncnc(N3CCN(C(=S)NCc4ccco4)CC3)c2cc1OC | 95800 | 7200 | 3.67 | 3.33 | – | – | – | – | – | – | – | – | – | – | – | concentration at 1 h [17]: 3000 ng/mL; concentration at 8 h [18]: 1200 ng/mL; logD [19]: 2.75; concentration at 8 h [20]: 1400 ng/mL; concentration at 1 h [21]: 3700 ng/mL; IC50 [22]: 0.33 µM
COc1cc2ncnc(N3CCN(/C(S)=N\Cc4ccccc4)CC3)c2cc1OC | – | – | – | – | > 30 | > 30 | > 30 | > 30 | > 30 | > 30 | > 200 | > 30 | > 30 | > 30 | > 30 | IC50 [23]: 0.24 µM; concentration at 8 h [24]: 1600 ng/mL; concentration at 1 h [25]: 5400 ng/mL; IC50 [26]: > 30 µM; concentration at 1 h [27]: 8100 ng/mL; IC50 [28]: > 30 µM; concentration at 8 h [29]: 900 ng/mL
